Reference: ChEMBL document CHEMBL5029161, “Synthetic Neutralizing Peptides Inhibit the Host Cell Binding of Spike Protein and Block Infection of SARS-CoV-2” (J Med Chem, 2021)
Activity calls are given as the source filed them. No cut-off for these calls is given here.

Key:
293T/ACE2 [1] = assay: Inhibition of recombinant SARS-Cov-2 Spike protein subunit S1 binding to human 293T/ACE2 cells preincubated for 1 hr by Western blot analysis; format: cell-based; details: Severe acute respiratory syndrome coronavirus 2
How it was run: (§1)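 Recombinant S1 protein was preincubated with peptides for 1 h at 37 °C, then added to A549 or 293T-ACE2⁺ cells for 1 h. Cells were washed, lysed in RIPA with PMSF and phosphatase inhibitor, and equal protein was run on SDS-PAGE. Blots on PVDF were probed with anti-S1 rabbit pAb, with ACTB as loading reference, and detected by chemiluminescence.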

A549 [2] = assay: Inhibition of recombinant SARS-Cov-2 Spike protein subunit S1 binding to human A549 cells preincubated for 1 hr by Western blot analysis; format: cell-based; details: Severe acute respiratory syndrome coronavirus 2; how it was run: as §1
[3] = Binding affinity to the recombinant SARS-Cov-2 Spike protein subunit S1 by QCM-D measurement; design: species or system Severe acute respiratory syndrome coronavirus 2
How it was run: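 Peptides were thiolated and coated onto 5 MHz gold QCM-D sensors for 30 min at room temperature. Recombinant S1 protein then flowed over as mobile phase at 300 μL/min, 37 °C, in PBS. Kd came from nonlinear regression of saturated binding mass (Δm) against […] (nM).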

A549 [4] = assay: Cytotoxicity against human A549 cells assessed as cell viability at 0.001 to 100 uM measured after 48 hrs using CCK-8 assay; format: cell-based; details: a549, 48 h, dose 0.001-100 µM
How it was run: (§2)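 A549 cells were grown in McCoy-5A with 10% FBS. They were exposed to peptides at 1 nM–100 μM (tenfold steps) for 48 h, with medium alone as control. After a PBS wash, CCK-8 was added and incubated at 37 °C. OD was read at 450/630 nm and normalised to control, n = 3.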

293T/ACE2 [5] = assay: Cytotoxicity against human 293T/ACE2 cells assessed as cell viability at 0.001 to 100 uM measured after 48 hrs using CCK-8 assay; format: functional, cell-based; details: dose 0.001-100 µM
How it was run: as §2, with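 “293T-ACE2⁺” for “A549”, “high-glucose DMEM” for “McCoy-5A”, “FBS and 500 μg/mL hygromycin.” for “FBS.”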

293T/ACE2 [6] = assay: Inhibition of Spike protein subunit S in SARS-CoV-2 pseudovirus assessed as inhibition of infection in human 293T/ACE2 cells by measuring decrease in fluorescence intensity at 0.000001 to 100 uM pretreated for 1 hr; format: cell-based; details: Severe acute respiratory syndrome coronavirus 2, dose lower 1e-06 µM, dose upper 100.0 µM
How it was run: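 A bought-in HIV-1-based S-pseudotyped reporter virus expressing GFP was preincubated with serially diluted peptides for 1 h at 37 °C. It was then applied to 293T-ACE2⁺ cells for 1 h and replaced with fresh medium, followed by 47 h more culture. Cellular GFP fluorescence intensity was observed.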

293T/ACE2 [7] = assay: Inhibition of Spike protein subunit S in SARS-CoV-2 pseudovirus assessed as inhibition of infection in human 293T/ACE2 cells by measuring decrease in luciferase activity at 0.000001 to 100 uM pretreated for 1 hr; format: cell-based; details: Severe acute respiratory syndrome coronavirus 2, dose lower 1e-06 µM, dose upper 100.0 µM
How it was run: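 The pseudovirus was HIV-1-based, bought ready-made, and carried S protein with luciferase and GFP reporters. It was pre-mixed with serially diluted peptides (1 pM–100 μM) for 1 h at 37 °C, then added to 293T-ACE2⁺ cells for 1 h. Medium was then replaced, followed by 47 h further culture. Infection rate was derived from luciferase activity.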

| Substance | inhibition (293T/ACE2 [1]) | inhibition (A549 [2]) | Kd [3] | Activity (A549 [4]) | Activity (293T/ACE2 [5]) | inhibition (293T/ACE2 [6]) | inhibition (293T/ACE2 [7]) |
| --- | --- | --- | --- | --- | --- | --- | --- |
| H-GDGVYYPRDVFDSSVLDSTQR-OH | Active | Active | 5.6 nM | Non-Toxic | Not toxic | Active | Active |
| H-GDLFDDSNLDPFRDRISTRR-OH | Active | Active | 37.5 nM | Non-Toxic | Not toxic | Active | Active |
| H-GDRIARTTRAVDRPQTLRR-OH | Active | Active | 76.9 nM | Non-Toxic | Not toxic | Active | Active |
